# Assays:
# MS2 coat protein [1] = test: apparent Kd, MS2 coat protein; higher = weaker binding; RNA-MaP array
# In short: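 With or without input ligand, designed RNAs transcribed on an Illumina sequencing chip from sequenced DNA templates were incubated at room temperature with fluorescently labeled MS2 coat protein at 1.5 nM to 3 μM. The buffer was Tris-HCl pH 7.5 with KCl, MgCl2, BSA, DTT, tRNA and Tween20, and incubation ran 0.8–1.5 h at the lowest and 10–20 min at the highest concentrations. Apparent Kd is reported as the median of fits to binding curves from individual clusters. Designs measured on fewer than 10 clusters are not included.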
# MS2 coat protein [2] = test: apparent Kd, MS2 coat protein; higher = weaker binding; RNA-MaP array; FMN 200 µM where present; conditions: designed as: OFF switch for flavin mononucleotide
# In short: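 Each design was made on Illumina sequencing-chip clusters by stalled E. coli RNA polymerase and titrated with SNAP-549-labelled MS2 coat protein from 0.7 or 1.5 nM, doubling to 3 µM, in the absence and then the presence of constant ligand. The buffer was 100 mM Tris-HCl pH 7.5, 80 mM KCl, 4 mM MgCl2, BSA, DTT, yeast tRNA and Tween-20. The apparent Kd is the median of filtered per-cluster fits of binding curves, with green signal normalised to red-channel RNA signal and control-cluster median Fmax.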
# [3] = designed as: ON switch for flavin mononucleotide, no ligand
# [4] = ligand present: flavin mononucleotide, designed as: ON switch for flavin mononucleotide
# [5] = designed as: OFF switch for flavin mononucleotide, no ligand
# [6] = ligand present: flavin mononucleotide, designed as: OFF switch for flavin mononucleotide
Sequence,apparent Kd (MS2 coat protein [1]; [3]),apparent Kd (MS2 coat protein [1]; [4]),apparent Kd (MS2 coat protein [1]; [5]),apparent Kd (MS2 coat protein [1]; [6]),also measured
AUUAUGCAGUGAGAGGAUAUCAUCGAUAAGACAUGAGGAUCACCCAUGUGUGUCAGGGUUACACAUGAGAAGGCUCACCAAACUUU,7.28 nM,7.49 nM,–,–,–
AAUAGAGCACUAGGAUAUGUUUCGUGUGCAGGUGGACAUGAGGAUCACCCAUGUAUAUGUUCAAGACAGAAGGAGACAGAUGAA,–,–,59.2 nM,38.4 nM,–
GGAUACAGGAUAGGAUAUUCUGGGCCUUACAUGAGGAUCACCCAUGUGGAUUUUAUAUAUAGCCGGAAGAAGGAUCAACAGGUG,–,–,11.8 nM,9.21 nM,–
GACAUGAGGAUCACCCAUGUAUGUGGGACUGCGCAUUGAUACUAGGAUAUCUGCCCAGACGUGUGAGAGAAGGAGUACGGUAAA,74.7 nM,56 nM,–,–,–
GUGUCUUGGGAGGAUAUCCACUUCACGUCAUAUGGAGAAGGCCCGACAUGAGGAUCACCCAUGUGGUAACUGGC,–,–,25.7 nM,28.7 nM,–
GACAACCACAUGAGGAUCACCCAUGUUUACAUACACAAGGGAAGAAGGGAACCUAAAGGAUCAAAUCAGGAUAUUCGUAUUGUA,27 nM,19.5 nM,–,–,–
CGACAUUAGUAGAAGGAGGAGUAGCGAUAGAGCCUAGGAUAUACGAACAAAUACAUGAGGAUCACCCAUGUUGACGAUCCAUCA,–,–,49 nM,45.8 nM,–
CGUUAAGAAUCGGCCGCCACUCCAUACGUGUGAAUCGCGGAUCGACAUGAGGAUCACCCAUGUCGGAGGACCGGGAUCCUCUUUC,–,–,–,–,"apparent Kd (MS2 coat protein [1]; designed as: ON switch for tryptophan, no ligand): 35 nM; apparent Kd (MS2 coat protein [1]; ligand present: tryptophan, designed as: ON switch for tryptophan): 23.3 nM"
CUAGGCGUGCAGAAGGCGGAAAUAUUUCGUGGCCGAGGAUAUGCUGAUAUAUCGCAAGUGACAUGAGGAUCACCCAUGUGUCUA,16.6 nM,14.2 nM,–,–,–
GUGGCACUCCUAGGAUAUUCACCUUGCGUAGAAAGACAUGAGGAUCACCCAUGUGUCUCUUAUUUGAAGAAGGAGGAACCUCGG,12.7 nM,13 nM,–,–,–
AGGUGUCCAGGAGGAUAUGAUUGCAACACGCCCUCAGAAGGCCUUAUAUACAAAGCAUACAUGAGGAUCACCCAUGUAAUUGGA,8.74 nM,9.11 nM,–,–,–
AUCAAUAAUGUUAGGAUAUCUAGCUAUUUUAUGGUAGAGAAGGAACAUGAGGAUCACCCAUGUUGAGCUAUAUU,–,–,8.45 nM,8.82 nM,–
UCCUCGCACGAGAAGGCAAGCCGAGAAACACCUUGAGGAUAUCGUCGACAGACCACCGGGACAUGAGGAUCACCCAUGUGGGCC,–,–,75.2 nM,49 nM,–
CUGUUACAUGAGGAUCACCCAUGUGAGCGGUUGCUAGGAUAUCGCCAUUGGUGGUUCGGACGAGAAGGAGCUAAAA,150 nM,67.2 nM,–,–,–
CUUACUCGUCUAGGAUAUCGAAUGCCAACAUGAGGAUCACCCAUGUGUGGGUUGAUCGUCUAGGCCGAGAAGGAGACUGCAAUC,–,–,8.88 nM,18.1 nM,–
UGGGAACGAGGAUAUACAUGAGGAUCACCCAUGUUCAAGAUUCGGGUAUAAUGCCUCAGUAGAAGGCGUAAGCA,–,–,107 nM,108 nM,–
GUGGCUUCGGUGAGGAUAUGUCCGAUAAAACUGAGACAGAAGGCACAUGAGGAUCACCCAUGUAGCGUUGAUUC,–,–,17.5 nM,44.5 nM,–
CAUCGGGCGGUAAAUGGCGGGUACGGUGAUACCAGUUUUUGAUUUAACCCUUGGCAGCACUAUACAUGAGGAUCACCCAUGUAAU,–,–,–,–,"apparent Kd (MS2 coat protein [1]; designed as: OFF switch for theophylline, no ligand): 17.9 nM; apparent Kd (MS2 coat protein [1]; ligand present: theophylline, designed as: OFF switch for theophylline): 30 nM"
UUUAACAAGAACGUCCUGAGUGACAAGCUACGAGGACCGGUACGGCCGCCACUCGUACCAAAACAUGAGGAUCACCCAUGUUAAA,–,–,–,–,"apparent Kd (MS2 coat protein [1]; designed as: OFF switch for tryptophan, no ligand): 17.4 nM; apparent Kd (MS2 coat protein [1]; ligand present: tryptophan, designed as: OFF switch for tryptophan): 17.8 nM"
UCCUCGUUAGGAUAUGCCCACAUACACAGUUGUGAACUCUGGCAGAAGGAACAUGAGGAUCACCCAUGUAUAUA,–,–,89.3 nM,230 nM,–
UGGUGGAAGACAUGAGGAUCACCCAUGUUCGUAGAUGCCGAGCAGGAUAUUAGAUCAUAAACCAGUAAGAAGGGCUGAGUGUCU,31.8 nM,26.1 nM,–,–,–
UCGCCGCUGGAGACAUGAGGAUCACCCAUGUGGUCUUUCGUAAGAAGGUGCCUAUAGAACUUUUGCAAGGAUAUUACGCCGGAG,–,–,217 nM,113 nM,–
AAGCGUUCAGGAUAUACAUGAGGAUCACCCAUGUAAUGGAUGCUGCAUUACCGGGCGAGUAGAAGGGAAACGUC,–,–,6.09 nM,6.24 nM,–
AAUGAAAAGCAGAAGGCCUUAGCAAGUCGUAGAGGAGGAUAUGCGUACGCGGGUUGGCCAACAUGAGGAUCACCCAUGUCACCA,–,–,22.4 nM,26.3 nM,–
ACGAAUGGUUCAACAUGAGGAUCACCCAUGUGAUCUUCCAUUCAGGAUAUGUGUAGUAGAUCUCAACAGAAGGGAAUAAAAUAG,–,–,35.8 nM,38.7 nM,–
UUAUUAUGUGUAGGAUAUGCAUAUCAUUAUUAUGCAGAAGGACAUGAGGAUCACCCAUGUAUAUUAUUAUUAUAUAUUAUAUAU,–,–,–,–,apparent Kd (MS2 coat protein [2]; no ligand): 15.3 nM; apparent Kd (MS2 coat protein [2]; ligand present: flavin mononucleotide): 16.6 nM

# From the EternaBench riboswitch data
